Measured values: article PMC6279569 (Clinical cancer research : an official journal of the …, 2018)

How the values were obtained:
[1] = tested on: HR-mediated DSB repair in DR-GFP cells; test: Double stranded DNA break repair assay, DR-GFP; type: cell-based
Summary of the method: (§1)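 U2OS-derived reporter lines carry stable GFP reporters: DR-GFP for HR and EJ5-GFP for end joining. Cells were grown in DMEM/10% FBS, seeded at 2.5×10⁴ cells/cm² and attached overnight. They were lipofected with an I-SceI expression plasmid; after 3 h, medium was replaced with fresh medium containing test compound at various concentrations (DMSO control). GFP-positive fraction was measured by flow cytometry 3 d post-transfection, relative to control.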

human TRβ = biological target: T1, human TRβ (Homo sapiens, UniProt P10828); test: Human thyroid hormone receptor beta; type: cell-based; settings: various concentrations, 24 h
T1 sequence (P10828 1-461): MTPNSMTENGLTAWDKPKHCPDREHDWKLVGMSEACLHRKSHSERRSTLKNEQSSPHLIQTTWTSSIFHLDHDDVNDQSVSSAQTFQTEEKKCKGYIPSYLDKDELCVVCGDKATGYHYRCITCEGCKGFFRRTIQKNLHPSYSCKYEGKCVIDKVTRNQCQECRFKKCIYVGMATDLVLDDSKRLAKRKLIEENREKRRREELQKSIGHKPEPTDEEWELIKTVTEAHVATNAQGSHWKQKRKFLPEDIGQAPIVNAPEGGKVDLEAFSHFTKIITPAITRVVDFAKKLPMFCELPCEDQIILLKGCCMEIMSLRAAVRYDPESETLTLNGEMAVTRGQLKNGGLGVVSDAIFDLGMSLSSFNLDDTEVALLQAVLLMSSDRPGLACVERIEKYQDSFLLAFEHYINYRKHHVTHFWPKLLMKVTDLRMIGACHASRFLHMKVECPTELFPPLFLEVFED
Summary of the method: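 Commercial reporter cells constitutively expressing human TRβ, with luciferase driven by a TRβ-responsive promoter. Treated for 24 h with various concentrations of T3 (reference agonist) or test compound. TRβ activity read as luciferase relative luminescence units on a plate reader.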

[2] = tested on: γH2A.X, caspase-3 and caspase-9 in cancer cells; test: Western blot, cancer cells; type: cell-based, human
Summary of the method: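 Conditions: SK-N-DZ cells with 3 µM AOH39 for 0, 6 or 24 h; cancer cells with 500 nM AOH1160 for the indicated times. Cells were lysed in Laemmli buffer, sonicated, run on 4–12% SDS-PAGE and blotted to nitrocellulose. After 5% milk block, blots were probed for γH2A.X, total H2A.X, cleaved and full-length caspase-3, and cleaved caspase-9. Detection used peroxidase secondaries and ECL.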

SK-N-DZ and H524 cells = test: Cell cycle analysis by PI flow cytometry, cancer cells; type: cell-based, human
[3] = tested on: EJ-mediated DSB repair in EJ5-GFP cells; test: Double stranded DNA break repair assay, EJ5-GFP; type: cell-based; settings: 4 µM AOH39
Summary of the method: as §1

SK-N-DZ cells = test: TUNEL assay, cancer cells; type: cell-based, human; settings: 500 nM AOH1160, 24 h
Summary of the method: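 Cells were seeded at 1×10⁵/ml on chamber slides. Once attached, they were treated 24 h with 500 nM test compound, then fixed. Apoptosis was detected by TUNEL with a TMR red in situ cell death kit; red TMR fluorescence marks free DNA ends.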

carboxyl esterase, ES-1 = biological target: T2, carboxyl esterase, ES-1 (Mus musculus, UniProt P23953); test: Stability in plasma, rodent; type: in vitro ADME
T2 sequence (P23953 19-554): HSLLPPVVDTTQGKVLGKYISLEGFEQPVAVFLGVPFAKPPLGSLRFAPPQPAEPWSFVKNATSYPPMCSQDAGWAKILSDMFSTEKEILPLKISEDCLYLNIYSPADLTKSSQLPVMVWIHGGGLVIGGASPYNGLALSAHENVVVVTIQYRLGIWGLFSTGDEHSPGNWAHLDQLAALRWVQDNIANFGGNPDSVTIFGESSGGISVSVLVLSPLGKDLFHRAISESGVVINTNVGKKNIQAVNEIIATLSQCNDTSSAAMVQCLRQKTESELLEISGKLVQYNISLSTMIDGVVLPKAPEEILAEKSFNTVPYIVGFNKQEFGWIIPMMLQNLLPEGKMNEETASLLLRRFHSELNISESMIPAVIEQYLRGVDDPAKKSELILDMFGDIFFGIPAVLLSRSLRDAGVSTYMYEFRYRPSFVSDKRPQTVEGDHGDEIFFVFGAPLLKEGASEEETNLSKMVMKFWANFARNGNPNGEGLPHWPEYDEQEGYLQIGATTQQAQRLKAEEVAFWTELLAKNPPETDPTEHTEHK
Summary of the method: (§2)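 Test compound was incubated in plasma at 37 °C, with aliquots removed at various times. Remaining parent was quantified by LC-MS/MS (UPLC gradient, positive-ion electrospray) and expressed as percent of input concentration.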

[4] = Stability in plasma, canine; type: in vitro ADME; settings: 37°C
Summary of the method: as §2

[5] = tested on: xenograft tumors of SK-N-BE(2)c, SK-N-AS, MDA-MB-468 and H82; test: In vivo xenograft tumor model; settings: 40 mg/kg once daily by oral gavage
Pharmacokinetic = type: in vivo, ES1^e/SCID mice
Summary of the method: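 Test compound was dissolved at 60 °C under nitrogen in vehicle (Kolliphor HS 15, Poloxamer 407, BHA, BHT, propyl gallate). It was diluted to 4 mg/mL in 1:1 water:vehicle just before dosing and given orally at 40 mg/kg to male and female ES1^e/SCID mice. Plasma was taken by cardiac puncture at 0–24 h (3 male + 3 female per time point). Levels were measured by LC-MS/MS (positive ESI, MRM); PK parameters were derived by non-compartmental analysis.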

normal neural stem cells = test: Cell growth of normal neural stem cells; type: cell-based; settings: 1 µM, 72 hours; NSC005-007
Summary of the method: (§3)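 Cells derived from WHO grade IV glioblastoma or primary brain tissue, grown as neurospheres in DMEM/F12 with 20 ng/ml EGF, 20 ng/ml FGF, 5 µg/ml heparin, B27 and 2 mM L-glutamine. Seeded at 5 × 10³/ml or 3 × 10⁴/ml. Given DMSO or 1 µM compound for 72 h. Growth read by CellTiter-Glo luminescence relative to DMSO control, ± S.D.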

glioblastoma stem cells = test: Cell growth of glioblastoma stem cells; type: cell-based, human; settings: 1 µM, 72 hours; PBT003, PBT707, PBT017
Summary of the method: as §3

[6] = mouse, in vivo
Recombinant human PCNA = Recombinant human PCNA (Homo sapiens, UniProt P12004); test: Saturation Transfer Difference; type: binding; settings: T3 50 µM, AOH1160 expected 16 µM, 1 µM PCNA
Sequence of Recombinant human PCNA (P12004 whole entry): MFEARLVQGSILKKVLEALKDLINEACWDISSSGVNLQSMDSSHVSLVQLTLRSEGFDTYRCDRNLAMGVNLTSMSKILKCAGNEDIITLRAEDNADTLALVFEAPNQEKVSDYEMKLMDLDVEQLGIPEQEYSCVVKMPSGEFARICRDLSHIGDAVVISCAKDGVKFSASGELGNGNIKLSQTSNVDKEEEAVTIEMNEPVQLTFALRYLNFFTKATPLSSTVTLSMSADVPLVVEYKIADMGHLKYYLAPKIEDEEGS
Summary of the method: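 Recombinant human PCNA (1 µM) in 15 mM D₂O phosphate buffer, pH 7.2, with 10 µM deuterated DTT and 2% D₆-DMSO. T3 (50 µM) was run with and without test compound; 4 µM DSS served as internal reference for ligand concentration. Spectra were taken at 25 °C, 700 MHz, cryoprobe. Saturation was at 0.9 ppm and reference at −30 ppm, acquired interleaved. STD = (I_Ref − I_STD)/I_Ref.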

7SM0032 cells = test: TUNEL assay, non-malignant cells; type: cell-based; settings: 500 nM AOH1160, 24 h
Summary of the method: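 7SM0032 cells (hEPM-1 medium, 37°C, 5% CO2) seeded at 1×10⁵/ml on chamber slides. Once attached, treated with 500 nM compound for 24 h. Fixed and labelled by TUNEL using a TMR-red in situ cell death kit. Red fluorescence at free DNA ends scored as apoptotic cells.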

7SM0032 and SAEC cells = test: Cell cycle analysis by PI flow cytometry, non-malignant cells; type: cell-based, human; settings: 500 nM AOH1160
Summary of the method: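 7SM0032 cells (hEPM-1 medium) and SAEC (SAGM medium), 37°C, 5% CO2. Seeded at 1×10⁵/ml and attached overnight. Exposed to 500 nM test compound for the indicated time (methods: 6 or 24 h). Fixed in 60% ethanol, stained with propidium iodide, and analysed by flow cytometry. Cell-cycle populations, including sub-G1, were modelled from PI intensity.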

SK-N-DZ NB cells = test: Clonogenic assay with cisplatin, SK-N-DZ; type: cell-based, human; settings: 500 nM AOH1160, 18 h
Summary of the method: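 300 SK-N-DZ cells per 60-mm dish, attached overnight, then treated 18 h with or without various cisplatin concentrations, with or without 500 nM test compound. After two washes, cells were grown 3 weeks in fresh medium changed every 3 d. Colonies were stained with 0.5% crystal violet and counted. Combination index used the Bliss independence model: CI = (E_A+E_B−E_A*E_B)/E_AB.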

[7] = Stability in plasma, human; type: in vitro ADME; settings: 37°C
Summary of the method: as §2

[8] = Stability in plasma, monkey; type: in vitro ADME; settings: 37°C
Summary of the method: as §2

[9] = tested on: non-malignant cells (PBMC, 7SM0032, MCF10A, mammary epithelial cells, small airway epithelial cells); test: Cell growth, CellTitor-Glo assay, non-malignant cells; type: cell-based; settings: human PBMCs, 7SM0032 cells
γH2A.X in 7SM0032 cells = test: Western blot, non-malignant cells; type: cell-based, human; settings: 500 nM AOH1160
Summary of the method: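 7SM0032 cells treated with 500 nM compound for the indicated times, then lysed directly in Laemmli buffer on the plate. Immunoblot membranes blocked in 5% nonfat milk and probed with anti-γH2A.X. Detection with peroxidase-conjugated secondary antibody and ECL.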

[10] = tested on: SK-N-BE(2)c, H82 and H526 cells; test: DNA combing analysis of replication fork extension; type: cell-based, human; settings: 0.2 µM, 20 minutes, vs untreated control
Summary of the method: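 Synchronized S-phase cells (DMEM, 10% FBS) pulsed with CldU for 10 min, washed, then IdU for 20 min with or without 0.2 µM compound. Cells lysed on slides and DNA fibres spread. Fibres immunostained for CldU (green) and IdU (red). Segment lengths from more than 30 fibres averaged ± SD. IdU lengths compared with the untreated control by Student's t-test.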

[11] = Stability in plasma, Es1e/SCID mice; type: in vitro ADME; settings: Es1^e/SCID mouse plasma, 37°C
Summary of the method: as §2

## O=C(CNC(=O)c1cccc2ccccc12)Nc1ccccc1Cc1ccccc1 [AOH39]
[1]; 4 µM AOH39
  HR-mediated DNA repair: inhibited HR-mediated DNA repair
Human TRβ
  thyroid hormone activity in TR reporter assay: neither AOH1160 nor AOH39 showed any thyroid hormone activity
[2]; SK-N-DZ, 3 µM AOH39
  intracellular γH2A.X levels: enhanced intracellular γH2A.X levels
SK-N-DZ and H524 cells; SK-N-DZ, 3 µM AOH39, 6 or 24 h
  cell cycle effect: caused cell cycle arrest of cancer cells at the S and, to a larger degree, G2/M phases
SK-N-DZ and H524 cells; SK-N-DZ, 3 µM AOH39, 24 h
  apoptosis (sub-G1 population): cancer cells start to die through apoptosis
[3]
  EJ-mediated DNA repair: without exerting any statistically significant effect on EJ

## O=C(CNC(=O)c1cccc2ccccc12)Nc1ccccc1Oc1ccccc1 [AOH1160]
SK-N-DZ cells
  apoptosis by TUNEL: increase in apoptosis
Carboxyl esterase, ES-1; amide hydrolysis
  sensitivity to cleavage by ES-1: sensitive to cleavage by the carboxyl esterase, ES-1
Carboxyl esterase, ES-1; rodent plasma, 37°C
  stability in plasma: not stable
[1]; various concentrations of AOH1160
  HR-mediated DNA repair: blocks DNA repair in DR-GFP
[4]
  stability in plasma: stable
15 mM D2O phosphate buffer, 2% D6-DMSO, determined by 1D NMR spectra
  maximum concentration achievable under STD NMR condition: approximately 14.5 µM
Not told
  permeability: high permeability
[5]; vs vehicle
  tumor burden: significantly reduced tumor burden
[5]; data not shown
  death or weight loss: did not cause any death or significant weight loss
Pharmacokinetic; PO, 40 mg/kg
  half-life in vivo: about 3.5 h
  oral availability: available to the animal through the oral dosing route
  peak concentration (CMAX): well above the calculated IC50 of most cancer cell lines
Pharmacokinetic; mouse, in vivo
  metabolites in animal plasma: Metabolites derived from AOH1160 hydroxylation were observed
Normal neural stem cells
  growth of normal neural stem cells: without significantly affecting the growth of normal neural stem cells
Glioblastoma stem cells
  growth of glioblastoma stem cells: inhibited the growth of glioblastoma stem cells
[6]
  toxicity in repeated dose study: No significant toxicity was observed
Human TRβ
  thyroid hormone activity in TR reporter assay: neither AOH1160 nor AOH39 showed any thyroid hormone activity
Recombinant human PCNA
  effect on STD values of T3: caused reduction of STD values of T3
7SM0032 cells
  apoptosis by TUNEL in non-malignant cells: Nor does it increase intracellular γH2A.X level (Fig 4b) or induce apoptosis
7SM0032 and SAEC cells
  cell cycle profiles of non-malignant cells: doesn’t significantly change the cell cycle profiles
[2]; cancer cells, 500 nM AOH1160
  caspase activation: activation of caspase-3 and caspase-9
  γH2A.X levels: increases γH2A.X levels
SK-N-DZ NB cells
  sensitivity to cisplatin, colony formation: more sensitive to cisplatin treatment in the presence of AOH1160
SK-N-DZ and H524 cells; 500 nM AOH1160
  apoptosis (sub-G1 population): promotes apoptosis
SK-N-DZ and H524 cells; neuroblastoma and small cell lung cancer cells, 500 nM AOH1160
  cell cycle effect: causes cell cycle arrest
[7]
  stability in plasma: stable
[8]
  stability in plasma: stable
[9]
  concentration up to which not significantly toxic: at least 5 µM
γH2A.X in 7SM0032 cells
  intracellular γH2A.X level in non-malignant cells: Nor does it increase intracellular γH2A.X level
[10]
  length of IdU-incorporated DNA strands (replication fork extension): significantly shorter IdU-incorporated DNA strands
[11]
  stability in plasma: stable
